Experimental data published in ChEMBL document CHEMBL1641573, “3-[(Imidazolidin-2-yl)imino]indazole ligands with selectivity for the α(2)-adrenoceptor compared to the imidazoline I(1) receptor” (Bioorg Med Chem, 2011).

Experiments:
[1] = molecular target: T1, Alpha-2A adrenergic receptor (Homo sapiens, UniProt P08913); test: Agonist activity at human recombinant alpha2A adrenergic receptor expressed in CHO cells assessed as induction of [35S]GTPgammaS binding after 60 mins by scintillation counting; assay type: functional, cell-based
T1 sequence (P08913 whole entry): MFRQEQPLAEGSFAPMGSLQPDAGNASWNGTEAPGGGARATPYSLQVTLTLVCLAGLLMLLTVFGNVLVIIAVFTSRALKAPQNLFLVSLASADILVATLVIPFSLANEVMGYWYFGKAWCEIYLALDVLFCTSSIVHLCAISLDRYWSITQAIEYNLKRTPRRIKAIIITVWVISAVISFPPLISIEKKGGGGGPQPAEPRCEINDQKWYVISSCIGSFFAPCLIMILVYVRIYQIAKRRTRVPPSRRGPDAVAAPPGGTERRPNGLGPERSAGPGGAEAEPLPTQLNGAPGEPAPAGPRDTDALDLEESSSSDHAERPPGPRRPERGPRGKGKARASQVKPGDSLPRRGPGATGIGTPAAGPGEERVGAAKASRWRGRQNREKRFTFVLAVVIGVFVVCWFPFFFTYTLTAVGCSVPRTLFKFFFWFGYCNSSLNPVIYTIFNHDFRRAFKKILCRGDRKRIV
Method in brief: (§1)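 Membranes from CHO-K1 cells expressing human α2A-adrenoceptor, in Tris buffer pH 7.4 with 10 µM GDP, 5 mM MgCl2 and 150 mM NaCl; 5 µg protein preincubated with agonist 30 min at 37 °C, then 0.1 nM [35S]GTPγS for 60 min at 37 °C. Filtration and scintillation counting, duplicates, at least three repeats.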

[2] = molecular target: T2, Alpha-2A adrenergic receptor (Homo sapiens) (UniProt P08913); test: Agonist activity at human recombinant alpha2A adrenergic receptor expressed in CHO cells assessed as induction of [35S]GTPgammaS binding after 60 mins by scintillation counting relative to noradrenaline; assay type: functional, cell-based
T2 sequence (whole entry): T1 sequence (P08913 whole entry)
Method in brief: as §1, with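 “repeats. Curve fit gave EC50 and intrinsic activity as % of noradrenaline.” for “repeats.”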

[3] = molecular target: T3, Adrenergic receptor alpha-1 (Rattus norvegicus, UniProt P15823+P23944+P43140); test: Displacement of [3H]prazosin from alpha1 adrenergic receptor in Sprague-Dawley rat brain membrane after 45 mins by liquid scintillation counting; assay type: cell membranes
T3 sequence (P15823 whole entry): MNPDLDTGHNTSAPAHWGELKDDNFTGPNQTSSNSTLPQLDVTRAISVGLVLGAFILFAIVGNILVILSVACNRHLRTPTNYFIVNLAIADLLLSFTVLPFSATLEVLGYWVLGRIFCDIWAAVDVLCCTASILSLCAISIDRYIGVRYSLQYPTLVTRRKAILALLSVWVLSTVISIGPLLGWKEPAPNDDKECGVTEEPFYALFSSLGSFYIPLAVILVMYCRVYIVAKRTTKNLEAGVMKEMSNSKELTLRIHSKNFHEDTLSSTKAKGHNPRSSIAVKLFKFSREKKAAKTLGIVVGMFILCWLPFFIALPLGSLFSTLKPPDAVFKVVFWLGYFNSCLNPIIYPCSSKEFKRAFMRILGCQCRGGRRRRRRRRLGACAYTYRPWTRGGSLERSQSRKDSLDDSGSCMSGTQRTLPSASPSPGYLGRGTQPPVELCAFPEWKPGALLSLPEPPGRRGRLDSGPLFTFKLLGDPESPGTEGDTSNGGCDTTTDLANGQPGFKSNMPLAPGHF
T3 sequence (P23944 whole entry): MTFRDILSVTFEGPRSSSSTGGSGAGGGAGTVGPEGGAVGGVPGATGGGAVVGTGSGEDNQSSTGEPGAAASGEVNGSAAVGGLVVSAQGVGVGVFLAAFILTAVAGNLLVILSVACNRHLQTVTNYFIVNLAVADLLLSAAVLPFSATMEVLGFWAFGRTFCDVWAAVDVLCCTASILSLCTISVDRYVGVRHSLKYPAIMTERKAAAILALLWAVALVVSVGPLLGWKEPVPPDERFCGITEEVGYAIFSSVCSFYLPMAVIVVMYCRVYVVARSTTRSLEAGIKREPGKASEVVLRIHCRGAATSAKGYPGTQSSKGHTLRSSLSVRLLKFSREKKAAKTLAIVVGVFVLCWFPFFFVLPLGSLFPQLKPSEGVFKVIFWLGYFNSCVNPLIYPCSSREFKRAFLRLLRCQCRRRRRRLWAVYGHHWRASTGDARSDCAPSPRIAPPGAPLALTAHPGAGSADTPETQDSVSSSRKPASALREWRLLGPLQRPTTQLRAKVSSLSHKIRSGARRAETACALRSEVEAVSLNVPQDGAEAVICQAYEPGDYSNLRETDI
T3 sequence (P43140 whole entry): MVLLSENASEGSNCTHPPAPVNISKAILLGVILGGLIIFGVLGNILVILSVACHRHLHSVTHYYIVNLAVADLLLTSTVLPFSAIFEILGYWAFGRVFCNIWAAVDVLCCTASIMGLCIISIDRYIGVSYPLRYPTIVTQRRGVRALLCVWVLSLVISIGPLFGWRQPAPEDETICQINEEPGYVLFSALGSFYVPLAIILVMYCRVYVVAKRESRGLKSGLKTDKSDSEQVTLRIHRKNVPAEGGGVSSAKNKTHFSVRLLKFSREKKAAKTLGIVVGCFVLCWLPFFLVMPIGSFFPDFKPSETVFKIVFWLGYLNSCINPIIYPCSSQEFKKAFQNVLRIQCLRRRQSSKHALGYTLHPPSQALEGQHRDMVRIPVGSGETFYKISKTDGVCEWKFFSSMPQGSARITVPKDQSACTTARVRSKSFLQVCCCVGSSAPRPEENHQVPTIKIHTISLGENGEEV
Method in brief: (§2)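 Crude P2 brain membranes from male Sprague–Dawley rats (0.2–0.3 mg protein) incubated with 11 concentrations (0.01 nM–100 µM) and 1 nM of [3H]2BFI (I2), [3H]prazosin (α1) or [3H]RX821002 (α2), at room temperature in triplicate. Non-specific binding: BU224, phenylephrine or rauwolscine. Filtration, scintillation counting, Ki by Cheng–Prusoff from 3–4 experiments.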

[4] = molecular target: T4, Adrenergic receptor alpha-2 (Rattus norvegicus, UniProt P22086+P19328+P22909); test: Displacement of [3H]RX821002 from alpha2 adrenergic receptor in Sprague-Dawley rat brain membrane after 45 mins by liquid scintillation counting; assay type: cell membranes; method in brief: as §2
T4 sequence (P22086 whole entry): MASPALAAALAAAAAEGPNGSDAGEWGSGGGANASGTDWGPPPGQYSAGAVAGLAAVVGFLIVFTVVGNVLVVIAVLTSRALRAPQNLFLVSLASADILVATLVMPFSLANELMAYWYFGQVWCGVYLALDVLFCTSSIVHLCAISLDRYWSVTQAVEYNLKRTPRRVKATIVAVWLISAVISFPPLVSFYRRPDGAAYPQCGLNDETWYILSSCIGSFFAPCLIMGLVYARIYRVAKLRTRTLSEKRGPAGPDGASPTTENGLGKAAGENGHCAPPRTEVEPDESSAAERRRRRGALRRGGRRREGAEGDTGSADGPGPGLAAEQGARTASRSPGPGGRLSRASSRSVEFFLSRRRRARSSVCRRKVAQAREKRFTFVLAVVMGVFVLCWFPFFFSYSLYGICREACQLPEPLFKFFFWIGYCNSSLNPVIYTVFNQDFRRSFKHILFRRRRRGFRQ
T4 sequence (P19328 whole entry): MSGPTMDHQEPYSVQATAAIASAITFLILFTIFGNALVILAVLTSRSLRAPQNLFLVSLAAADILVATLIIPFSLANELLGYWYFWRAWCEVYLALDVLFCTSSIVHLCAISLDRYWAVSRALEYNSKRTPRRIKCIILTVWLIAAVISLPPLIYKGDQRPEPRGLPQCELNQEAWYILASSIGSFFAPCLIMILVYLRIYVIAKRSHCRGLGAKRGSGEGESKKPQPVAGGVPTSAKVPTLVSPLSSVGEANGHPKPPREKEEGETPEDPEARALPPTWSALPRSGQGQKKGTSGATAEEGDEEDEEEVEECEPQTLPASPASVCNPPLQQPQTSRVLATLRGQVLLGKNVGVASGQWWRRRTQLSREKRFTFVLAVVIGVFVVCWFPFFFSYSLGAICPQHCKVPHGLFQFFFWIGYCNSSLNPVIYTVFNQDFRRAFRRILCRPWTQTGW
T4 sequence (P22909 whole entry): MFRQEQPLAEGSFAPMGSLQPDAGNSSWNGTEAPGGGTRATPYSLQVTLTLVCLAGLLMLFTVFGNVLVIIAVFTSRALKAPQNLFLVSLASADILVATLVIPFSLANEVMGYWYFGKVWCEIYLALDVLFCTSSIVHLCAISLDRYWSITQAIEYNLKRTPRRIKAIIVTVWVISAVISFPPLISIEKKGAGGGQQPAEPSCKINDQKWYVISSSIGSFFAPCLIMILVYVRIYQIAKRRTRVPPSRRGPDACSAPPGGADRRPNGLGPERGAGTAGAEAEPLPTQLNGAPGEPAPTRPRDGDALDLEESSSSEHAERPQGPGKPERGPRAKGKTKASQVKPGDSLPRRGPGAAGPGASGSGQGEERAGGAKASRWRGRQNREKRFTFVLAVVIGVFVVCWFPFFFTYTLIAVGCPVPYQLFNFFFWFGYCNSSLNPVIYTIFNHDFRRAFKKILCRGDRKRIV

Nischarin = Nischarin (Rattus norvegicus, UniProt Q4G017); test: Displacement of [3H]clonidine from imidazoline I1 receptor in Sprague-Dawley rat kidney membrane after 45 mins by liquid scintillation counting; assay type: cell membranes
Method in brief: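 Specific binding defined by 10 µM rilmenidine. 11 test concentrations, 50 mM Tris-HCl pH 7.4, room temperature 45 min. Filtration through PEI-soaked glass-fibre filters, scintillation counting, IC50 by curve fitting.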

Rattus norvegicus [5] = species: Rattus norvegicus; test: Selectivity ratio of IC50 for imidazoline I1 receptor in Sprague-Dawley rat kidney membrane to Ki for alpha2 adrenergic receptor in Sprague-Dawley rat brain membrane; assay type: cell membranes
Rattus norvegicus [6] = test: Cardioprotectant activity in Wistar rat assessed as change in mean arterial pressure at 0.01 mg/kg, iv; assay type: functional, Artery
Rattus norvegicus [7] = test: Cardioprotectant activity in Wistar rat assessed as change in mean arterial pressure at 0.1 mg/kg, iv; assay type: functional, Artery
Rattus norvegicus [8] = test: Cardioprotectant activity in Wistar rat assessed as change in mean arterial pressure at 1 mg/kg, iv; assay type: functional, Artery
Rattus norvegicus [9] = test: Cardioprotectant activity in Wistar rat assessed as change in heart rate at 0.01 mg/kg, iv; assay type: functional
Rattus norvegicus [10] = test: Cardioprotectant activity in Wistar rat assessed as change in heart rate at 0.1 mg/kg, iv; assay type: functional
Rattus norvegicus [11] = test: Cardioprotectant activity in Wistar rat assessed as change in heart rate at 1 mg/kg, iv; assay type: functional

Chain of Nischarin (Q4G017 whole entry): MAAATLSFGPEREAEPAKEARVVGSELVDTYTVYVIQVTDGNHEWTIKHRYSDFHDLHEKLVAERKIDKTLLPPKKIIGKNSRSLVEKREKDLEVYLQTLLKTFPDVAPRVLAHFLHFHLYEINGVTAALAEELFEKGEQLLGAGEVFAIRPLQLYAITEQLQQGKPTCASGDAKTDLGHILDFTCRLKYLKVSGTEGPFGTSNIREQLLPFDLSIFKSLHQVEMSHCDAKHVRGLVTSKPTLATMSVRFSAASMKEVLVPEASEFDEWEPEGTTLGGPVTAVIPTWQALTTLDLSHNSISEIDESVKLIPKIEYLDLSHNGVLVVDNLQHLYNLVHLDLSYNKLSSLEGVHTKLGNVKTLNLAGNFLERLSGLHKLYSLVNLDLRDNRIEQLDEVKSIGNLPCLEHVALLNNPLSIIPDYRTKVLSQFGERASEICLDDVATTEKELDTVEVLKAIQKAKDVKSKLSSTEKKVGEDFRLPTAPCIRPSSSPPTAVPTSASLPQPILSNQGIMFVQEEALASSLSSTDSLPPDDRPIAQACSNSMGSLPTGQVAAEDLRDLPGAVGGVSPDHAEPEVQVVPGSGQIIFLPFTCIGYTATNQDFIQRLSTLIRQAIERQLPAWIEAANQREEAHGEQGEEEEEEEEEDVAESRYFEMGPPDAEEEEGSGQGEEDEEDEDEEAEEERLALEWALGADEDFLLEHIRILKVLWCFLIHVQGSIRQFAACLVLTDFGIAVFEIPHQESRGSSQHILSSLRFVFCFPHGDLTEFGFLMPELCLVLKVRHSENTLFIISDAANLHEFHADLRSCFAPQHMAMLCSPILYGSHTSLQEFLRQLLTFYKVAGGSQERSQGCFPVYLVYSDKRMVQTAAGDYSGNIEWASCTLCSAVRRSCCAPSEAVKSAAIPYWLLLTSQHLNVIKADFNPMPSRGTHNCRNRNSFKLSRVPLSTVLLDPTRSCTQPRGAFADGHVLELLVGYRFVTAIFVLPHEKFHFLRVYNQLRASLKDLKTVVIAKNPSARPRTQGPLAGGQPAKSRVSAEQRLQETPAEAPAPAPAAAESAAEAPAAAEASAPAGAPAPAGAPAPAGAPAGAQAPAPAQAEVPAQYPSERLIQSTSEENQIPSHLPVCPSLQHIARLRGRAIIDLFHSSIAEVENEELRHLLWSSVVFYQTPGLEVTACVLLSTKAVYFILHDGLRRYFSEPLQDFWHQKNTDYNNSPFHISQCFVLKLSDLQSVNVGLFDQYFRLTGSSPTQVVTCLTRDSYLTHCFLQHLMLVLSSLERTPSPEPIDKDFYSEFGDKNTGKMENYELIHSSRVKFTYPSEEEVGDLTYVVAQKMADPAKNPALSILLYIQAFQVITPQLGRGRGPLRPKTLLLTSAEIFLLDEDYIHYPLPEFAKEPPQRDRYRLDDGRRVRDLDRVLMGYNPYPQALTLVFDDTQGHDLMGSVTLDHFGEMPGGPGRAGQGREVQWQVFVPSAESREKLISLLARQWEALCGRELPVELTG

Compound	EC50 [1] [µM]	Intrinsic activity [2] [%]	Ki [3] [µM]	Ki [4] [µM]	IC50 (Nischarin) [µM]	Ratio (Rattus norvegicus [5])	Activity (Rattus norvegicus [6]) [mmHg]	Activity (Rattus norvegicus [7]) [mmHg]	Activity (Rattus norvegicus [8]) [mmHg]	Activity (Rattus norvegicus [9]) [bpm]	Activity (Rattus norvegicus [10]) [bpm]	Activity (Rattus norvegicus [11]) [bpm]
Clc1cccc2cnn(N=C3NCCN3)c12	0.015	48	–	–	–	–	–	–	–	–	–	–
Cl.Clc1ccc2[nH]nc(N=C3NCCN3)c2c1	–	–	0.121	10.6	> 100	> 9.4	–	–	–	–	–	–
Cc1cccc2[nH]nc(N=C3NCCN3)c12.Cl	0.014	40	0.0465	0.0226	32.5	690	-17.1	-53.5	-22	-43	-132	-155
Cl.c1ccc2c(N=C3NCCN3)n[nH]c2c1	0.082	55	–	0.0394	3.22	82	–	–	–	–	–	–
COc1cccc2[nH]nc(N=C3NCCN3)c12.Cl	–	–	0.196	0.748	25.6	34	–	–	–	–	–	–
Cc1cccc([C@H](C)c2c[nH]cn2)c1C	–	60	–	–	–	–	–	–	–	–	–	–
Cc1ccc2[nH]nc(N=C3NCCN3)c2c1.Cl	–	–	29	11.4	21.2	2	–	–	–	–	–	–
COc1ccc2[nH]nc(N=C3NCCN3)c2c1.Cl	–	–	0.244	1.46	> 100	> 68	–	–	–	–	–	–
